In assay [1] the test system is panel of 442 kinases. The conditions noted are these: cited from earlier work.
For assay [2], the target named is Bcr-Abl (wt) (Homo sapiens, UniProt P00519+P11274). In words: Cellular antiproliferative activity on wtBcr-Abl-Ba/F3. It is filed as cell-based. The conditions noted are these: for Selectivity for Bcr-Abl dependent cellular growth: versus parental Ba/F3 cytotoxicity.
Assay [3] relates to panel of 442 kinases. In words: KINOMEscan kinase selectivity profiling. Type of assay: binding. The conditions noted are these: 10 μM.
Assay [4] addresses Bcr-Abl (T315I) (Homo sapiens, UniProt P00519+P11274, T315I). In words: Cellular antiproliferative activity on mutant Bcr-Abl-T315I-Ba/F3. Type of assay: cell-based. Particulars: for EC50: read-out: EC50 against T315I mutant; for Fold improvement relative to 3 against T315I mutant Bcr-Abl: relative to compound 3. In short, it runs like this:
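Ba/F3 cells transformed with wild-type or T315I Bcr-Abl were tested for antiproliferative activity, with parental Ba/F3 cells tested alongside. The value is an EC50 from the cellular assay.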

[5] abbreviates: carbonyl group at the 6-position.

Read-outs that look alike come from different tables or passages of the source. A value given as a limit tells only on which side of the number the result lay.

As for `CCN1CCN(Cc2ccc(NC(=O)c3cccc(-c4ccc5nc(NC(=O)C6CC6)sc5n4)c3)cc2C(F)(F)F)CC1` [HG-7-85-01], the “Selectivity score S10” value in assay [1] is recorded as 0.056.
As to `CCN1CCN(Cc2ccc(NC(=O)c3ccc(C)c(C#Cc4cnc5[nH]ccc5c4)c3)cc2C(F)(F)F)CC1` [Compound 12], the “Selectivity for Bcr-Abl dependent cellular growth” value in assay [2] was “up to 1000 fold”. Besides, the “Number of kinases with ambit score of less than 10% of the DMSO control” value in assay [3] (panel of 442 kinases) stood at 203 kinases. Besides, the “Ambit score of kinase hits (% of the DMSO control)” value in assay [3] (hits: ABL, ARG, BLK, PITSLRE, CRIK, FMS/CSFR, DDR1, EphA8, FGFR4, HPK1, JNK2, KIT, LOK, LYN, GCK, MUSK, MYO3B, p38α, p38β, PDGFRα, PDGFRβ, RET, RIPK1, SRC, TAO1, TAO2, TAO3, TIE2) is listed as less than 0.1%. For the same compound, the EC50 (usually the midpoint of the concentration-response curve) in assay [4] was less than 0.1 µM.
On to `CCN1CCN(Cc2ccc(NC(=O)c3ccc(C)c(C#Cc4cnc5[nH]cnc5c4)c3)cc2C(F)(F)F)CC1` [Compound 14], for which the EC50 in assay [4] is less than 0.1 µM.
For `CCN1CCN(Cc2ccc(NC(=O)c3ccc(C)c(C#Cc4ccc(NC(=O)C5CC5)nc4)c3)cc2C(F)(F)F)CC1` [Compound 5], the “Fold improvement relative to 3 against T315I mutant Bcr-Abl” value in assay [4] is listed as roughly 8 fold.
For the compound `CCN1CCN(Cc2ccc(NC(=O)c3ccc(C)c(C#Cc4cccnc4)c3)cc2C(F)(F)F)CC1` [Compound 3], the “Selectivity for Bcr-Abl dependent cellular growth” value in assay [2] was “up to 1000 fold”. For the same compound, in assay [3] (panel of 442 kinases), the “Number of kinases with ambit score of less than 10% of the DMSO control” value is recorded as 193 kinases and the “Selectivity score S10” value worked out at 0.427.
In the case of `CCN1CCN(Cc2ccc(NC(=O)c3ccc(C)c(C#Cc4ccc(C(=O)NC)nc4)c3)cc2C(F)(F)F)CC1` [Compound 6], the “Fold less potent EC50 against wild-type Bcr-Abl” value in assay [2] (setting [5]) is 6 fold. Also, in assay [4] (setting [5]), the “Fold less potent EC50 against T315I Bcr-Abl” value was found to be 6 fold.
As for `CCN1CCN(Cc2ccc(NC(=O)c3ccc(C)c(C#Cc4ccc(NC(C)=O)nc4)c3)cc2C(F)(F)F)CC1` [Compound 4], the “Fold improvement relative to 3 against T315I mutant Bcr-Abl” value in assay [4] is roughly 8 fold.
